Experimental data published in ChEMBL document CHEMBL4811246, “New organoselenides (NSAIDs-Se derivatives) as potential anticancer agents: Synthesis, biological evaluation and in silico calculations” (Eur J Med Chem, 2021).
Activity calls are given as the source filed them. The rule behind the calls is not given here.

Experiments:
[1] = tested on: Caco-2; test: Cytotoxicity against human Caco2 cells assessed as reduction in cell viability measured upto 72 hrs by MTT assay; type: functional, cell-based; conditions: Caco-2, 72 h
Summary of the method: (§1)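 ATCC cells grown in RPMI 1640 with 10% FBS and penicillin/streptomycin at 37 °C, 5% CO2. Cells seeded at 1×10^4 per well and allowed 24 h to attach, then exposed to graded compound concentrations for 24, 48 and 72 h, DMSO kept below 1.25%. MTT added 3 h before the end, formazan dissolved in DMSO, OD read at 570 nm. IC50 from viability, three repetitions, mean ± SD.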

[2] = tested on: BGC-823; test: Cytotoxicity against human BGC-823 cells assessed as reduction in cell viability measured upto 72 hrs by MTT assay; type: functional, cell-based; conditions: BGC-823, 72 h; summary of the method: as §1
[3] = tested on: MCF7; test: Cytotoxicity against human MCF7 cells assessed as reduction in cell viability measured upto 72 hrs by MTT assay; type: functional, cell-based; conditions: MCF7, 72 h; summary of the method: as §1
[4] = tested on: PC-3; test: Cytotoxicity against human PC-3 cells assessed as reduction in cell viability measured upto 72 hrs by MTT assay; type: functional, cell-based; conditions: PC-3, 72 h; summary of the method: as §1
[5] = Antioxidant activity assessed as DPPH radical scavenging activity incubated for 30 mins under dark condition relative to control; type: functional; parameters: concentration or dose not given beside the values
Summary of the method: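 DPPH radical scavenging: test samples at a range of concentrations mixed with DPPH solution and held 30 min in the dark, then absorbance read at 517 nm. Ascorbic acid and ebselen served as positive controls and DMSO as negative control. % activity = [(control A − sample A)/control A] × 100. Mean ± SD of three independent experiments.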

[6] = Antioxidant activity assessed as bleomycin-Fe2+-induced DNA degradation by measuring absorbance at 0.1 mg/ml after 1 hr; type: functional; parameters: unit not given here
Summary of the method: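 Stopped with EDTA, then TBA (1% w/v) and HCl (25% v/v) added and heated 80 °C for 30 min. After cooling on ice, DNA damage read as absorbance increase at 532 nm. L-ascorbic acid positive control.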

[7] = Antioxidant activity assessed as GPx-like activity by measuring oxidation of NADPH to NADP+ by NADPH-reductase coupled assay; type: functional
Summary of the method: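 NADPH/glutathione reductase coupled GPx-like assay: 50 mM phosphate buffer with 0.1% Triton X-100, NADPH reagent containing GSH, glutathione reductase and NADPH, and compound (0.01 ml of 41 mM). Reaction started with H2O2 (0.8 mM), and A340 decrease followed over 3 min to give ΔA/min. Values background-corrected for the H2O2 plus GSH reaction. Ebselen positive control.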

[8] = tested on: BGC-823; test: Induction of apoptosis in human BGC-823 cells assessed as down regulation of Bcl-2 protein expression at IC50 after 48 hrs by ELISA; type: functional, cell-based
Summary of the method: (§2)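 Cells harvested with trypsin and lysed by freeze-thaw in liquid nitrogen, then total protein isolated. Bcl-2 and IL-2 quantified by ELISA, read at 450 nm.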

[9] = tested on: BGC-823; test: Induction of apoptosis in human BGC-823 cells assessed as upregulation of IL-2 protein expression at IC50 after 48 hrs by ELISA; type: functional, cell-based; summary of the method: as §2
[10] = tested on: BGC-823; test: Induction of apoptosis in human BGC-823 cells assessed as upregulation of caspase-3 protein expression at IC50 after 48 hrs by ELISA; type: functional, cell-based
[11] = Antioxidant activity assessed as DPPH radical scavenging activity incubated for 30 mins under dark condition relative to vitamin C; type: functional

## CC(C(=O)OCCC[Se]C#N)c1cccc(C(=O)c2ccccc2)c1 (stereo not given)
[1]
  IC50: 19.7 µM
[2]
  IC50: 12.6 µM
[3]
  IC50: 8.3 µM
[4]
  IC50: 12.6 µM
[5]
  inhibition: 57.1%
[6]
  Activity: 67.6
[7]
  Activity: Active

## CC(C(=O)OCCC[Se]C(F)(F)F)c1cccc(C(=O)c2ccccc2)c1 (stereo not given)
[1]
  IC50: 9.5 µM
[2]
  IC50: 4.8 µM
[3]
  IC50: 6.5 µM
[4]
  IC50: 8.8 µM
[8]
  Activity: Active
[9]
  Activity: Active
[10]
  Activity: Active
[5]
  inhibition: 66.3%
[11]
  fold change (FC): 0.7
[6]
  Activity: 128
[7]
  Activity: Active

## COc1ccc2c(c1)c(CC(=O)OCCC[Se]C#N)c(C)n2C(=O)c1ccc(Cl)cc1
[1]
  IC50: 32.4 µM
[2]
  IC50: 35.5 µM
[3]
  IC50: 29.3 µM
[4]
  IC50: 21.8 µM
[5]
  inhibition: 44.3%
[11]
  fold change (FC): 0.4
[6]
  Activity: 72.4

## Cc1cccc(Nc2ccccc2C(=O)OCCC[Se]C(F)(F)F)c1C
[1]
  IC50: 13.3 µM
[2]
  IC50: 19.6 µM
[3]
  IC50: 8.5 µM
[4]
  IC50: 24.5 µM
[5]
  inhibition: 23.3%
[11]
  fold change (FC): 0.3
[6]
  Activity: 77.6

## O=c1[nH]cc(F)c(=O)[nH]1 [FLUOROURACIL]
[1]
  IC50: 7.8 µM
[2]
  IC50: 15.4 µM
[4]
  IC50: 9.5 µM

## CC1=C(CC(=O)OCCC[Se]C#N)c2cc(F)ccc2/C1=C\c1ccc([S+](C)[O-])cc1 (stereo not given)
[1]
  IC50: 28.6 µM
[2]
  IC50: 17.5 µM
[3]
  IC50: 31.3 µM
[4]
  IC50: 22.3 µM
[5]
  inhibition: 45.7%
[11]
  fold change (FC): 0.5
[6]
  Activity: 91.3
[7]
  Activity: Active

## COc1ccc2c(c1)c(CC(=O)OCCC[Se]C(F)(F)F)c(C)n2C(=O)c1ccc(Cl)cc1
[1]
  IC50: 10.5 µM
[2]
  IC50: 7.3 µM
[3]
  IC50: 9.3 µM
[4]
  IC50: 7.8 µM
[5]
  inhibition: 36.6%
[11]
  fold change (FC): 0.4
[6]
  Activity: 62.6

## N#C[Se]CCCOC(=O)c1ccccc1Nc1cccc(C(F)(F)F)c1
[1]
  IC50: 8.4 µM
[2]
  IC50: 13.7 µM
[3]
  IC50: 14.2 µM
[4]
  IC50: 7.5 µM
[5]
  inhibition: 51.5%
[11]
  fold change (FC): 0.5
[6]
  Activity: 76.1

## CC(C)Cc1ccc(C(C)C(=O)O)cc1 (stereo not given) [IBUPROFEN]
[1]
  IC50: > 50 µM
[2]
  IC50: > 50 µM
[3]
  IC50: > 50 µM
[4]
  IC50: > 50 µM

## COc1ccc2cc(C(C)C(=O)OCCC[Se]C(F)(F)F)ccc2c1 (stereo not given)
[1]
  IC50: 16.3 µM
[2]
  IC50: 10.8 µM
[3]
  IC50: 12.4 µM
[4]
  IC50: 18.4 µM
[5]
  inhibition: 37%
[6]
  Activity: 91.4

## CC(C)Cc1ccc(C(C)C(=O)OCCC[Se]C#N)cc1 (stereo not given)
[1]
  IC50: 14.5 µM
[2]
  IC50: 24.5 µM
[3]
  IC50: 19.5 µM
[4]
  IC50: 22.5 µM
[5]
  inhibition: 31.2%
[11]
  fold change (FC): 0.3
[6]
  Activity: 60.3

## CCc1cccc2c3c([nH]c12)C(CC)(CC(=O)OCCC[Se]C#N)OCC3 (stereo not given)
[1]
  IC50: 11.5 µM
[2]
  IC50: 21.4 µM
[3]
  IC50: 14.4 µM
[4]
  IC50: 31.4 µM
[5]
  inhibition: 30.4%
[11]
  fold change (FC): 0.3
[6]
  Activity: 69.4

## O=C(OCCC[Se]C(F)(F)F)c1ccccc1Nc1cccc(C(F)(F)F)c1
[1]
  IC50: 3.5 µM
[2]
  IC50: 2.7 µM
[3]
  IC50: 4.2 µM
[4]
  IC50: 5.8 µM
[8]
  Activity: Active
[9]
  Activity: Active
[10]
  Activity: Active
[5]
  inhibition: 68.6%
[11]
  fold change (FC): 0.7
[6]
  Activity: 115

## COc1ccc2cc(C(C)C(=O)OCCC[Se]C#N)ccc2c1 (stereo not given)
[1]
  IC50: 21.5 µM
[2]
  IC50: 17.3 µM
[3]
  IC50: 32.8 µM
[4]
  IC50: 22 µM
[5]
  inhibition: 24.6%
[6]
  Activity: 81.6

## O=C1O[C@H]([C@@H](O)CO)C(O)=C1O
[5]
  inhibition: 96.4%
[11]
  fold change (FC): 1
[6]
  Activity: 297

## COc1ccc2cc([C@H](C)C(=O)O)ccc2c1 [NAPROXEN]
[1]
  IC50: > 50 µM
[2]
  IC50: > 50 µM
[3]
  IC50: > 50 µM
[4]
  IC50: > 50 µM

## CC(C(=O)OCCC[Se]C#N)c1ccc(-c2ccccc2)c(F)c1 (stereo not given)
[1]
  IC50: 27.5 µM
[2]
  IC50: 29.4 µM
[3]
  IC50: 22.4 µM
[4]
  IC50: 19.7 µM
[5]
  inhibition: 17.2%
[6]
  Activity: 86.5

## CC(=O)Oc1ccccc1C(=O)O [ASPIRIN]
[1]
  IC50: > 50 µM
[2]
  IC50: > 50 µM
[3]
  IC50: > 50 µM
[4]
  IC50: > 50 µM

## CC(=O)Oc1ccccc1C(=O)OCCC[Se]C#N
[1]
  IC50: 14.5 µM
[2]
  IC50: 17.3 µM
[3]
  IC50: 8.9 µM
[4]
  IC50: 11.2 µM
[5]
  inhibition: 27.3%
[11]
  fold change (FC): 0.3
[6]
  Activity: 78.3

## CCc1cccc2c3c([nH]c12)C(CC)(CC(=O)OCCC[Se]C(F)(F)F)OCC3 (stereo not given)
[1]
  IC50: 10.4 µM
[2]
  IC50: 18.5 µM
[3]
  IC50: 8.7 µM
[4]
  IC50: 19.7 µM
[5]
  inhibition: 41.4%
[11]
  fold change (FC): 0.4
[6]
  Activity: 86.4
[7]
  Activity: Active

## CC1=C(CC(=O)OCCC[Se]C(F)(F)F)c2cc(F)ccc2/C1=C\c1ccc([S+](C)[O-])cc1 (stereo not given)
[1]
  IC50: 16.4 µM
[2]
  IC50: 14.4 µM
[3]
  IC50: 19.6 µM
[4]
  IC50: 11.6 µM
[5]
  inhibition: 44.9%
[11]
  fold change (FC): 0.5
[6]
  Activity: 73.7
[7]
  Activity: Active

## CC(C(=O)OCCC[Se]C(F)(F)F)c1ccc(-c2ccccc2)c(F)c1 (stereo not given)
[1]
  IC50: 4.5 µM
[2]
  IC50: 2.5 µM
[3]
  IC50: 2.7 µM
[4]
  IC50: 3.3 µM
[8]
  Activity: Active
[9]
  Activity: Active
[10]
  Activity: Active
[5]
  inhibition: 73.5%
[11]
  fold change (FC): 0.8
[6]
  Activity: 119

## CC(C)Cc1ccc(C(C)C(=O)OCCC[Se]C(F)(F)F)cc1 (stereo not given)
[1]
  IC50: 9.5 µM
[2]
  IC50: 14.3 µM
[3]
  IC50: 9.9 µM
[4]
  IC50: 10.4 µM
[5]
  inhibition: 48.5%
[11]
  fold change (FC): 0.5
[6]
  Activity: 95.7
[7]
  Activity: Active
